Article PMC8370032 (Bioorganic & medicinal chemistry, 2021)

Assays:
[1] = test system: RPMI-8226 cells; test: MTT assay; type: cell-based, human; settings: RPMI-8226, 48 hours
[2] = test system: myeloma cells; settings: cited from earlier work
[3] = test system: RPMI-8226 cells; type: cell-based, human
Outline: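 RPMI-8226 myeloma cells were exposed to a range of test-compound concentrations for 48 h, with lovastatin 10 μM as positive control. Lysates were immunoblotted for unmodified Rap1a (antibody detects only unmodified protein), H-Ras and β-tubulin (loading), and the same lysates were used for a lambda light chain ELISA (% of untreated control; mean ± SD, n=3; two-tailed t-test, p<0.05). LEC is the lowest concentration giving a visible unmodified Rap1a band plus a significant light chain rise.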

| Structure (SMILES) | cytotoxicity in MTT assay [1] | also measured |
| --- | --- | --- |
| CC(C)=CCC/C(C)=C/Cn1cc(CC(CN)(P(=O)([O-])[O-])P(=O)([O-])[O-])nn1.[Na+].[Na+].[Na+].[Na+] [Compound 17] | induced cytotoxicity | – |
| CC(C)=CCC/C(C)=C/Cn1cc(CC(C)(P(=O)([O-])[O-])P(=O)([O-])[O-])nn1.[Na+].[Na+].[Na+].[Na+] [Compound 3] | – | increase in potency in cellular assays compared to the parent compound 1 [2]: 5 fold |
| CC(C)=CCC/C(C)=C/Cn1cc(CC(O)(P(=O)([O-])[O-])P(=O)([O-])[O-])nn1.[Na+].[Na+].[Na+].[Na+] [Compound 37] | induced cytotoxicity | – |
| CC(C)=CCC/C(C)=C/Cn1cc(C=C(P(=O)([O-])[O-])P(=O)([O-])[O-])nn1.[Na+].[Na+].[Na+].[Na+] [Compound 29, Disodium [1-[bis(sodiooxy)phosphoryl]-2-[1-[3,7-dimethylocta-2,6-dien-1-yl]-1H-1,2,3-triazol-4-yl]ethenyl]phosphonate] | induced cytotoxicity | potency in cellular assays relative to cyclopropyl derivative 31 [3]: two-fold more potent |
| CCC(Cc1cn(C/C=C(\C)CCC=C(C)C)nn1)(P(=O)([O-])[O-])P(=O)([O-])[O-].[Na+].[Na+].[Na+].[Na+] [Compound 4] | – | decrease in potency in cellular assays (relative to 1) [2]: five-fold |
| CC(C)=CCC/C(C)=C/Cn1cc(CC(F)(P(=O)([O-])[O-])P(=O)([O-])[O-])nn1.[Na+].[Na+].[Na+].[Na+] [Compound 7, (2-[1-(3,7-Dimethyl-octa-2,6-dienyl)-1H-[1,2,3]triazol-4-yl]-1-fluoro-1-phosphono-ethyl)-phosphonic acid] | induced cytotoxicity | – |
| CC(C)=CCC/C(C)=C/Cn1cc(CCP(=O)([O-])[O-])nn1.[Na+].[Na+] [Compound 27] | neither of the monophosphonates (11, 27), induced cytotoxicity | – |
| C=C(Cc1cn(C/C=C(\C)CCC=C(C)C)nn1)P(=O)([O-])[O-].[Na+].[Na+] [Compound 11] | neither of the monophosphonates (11, 27), induced cytotoxicity | – |
